Data: publication PMC5689068 (ACS chemical neuroscience, 2016)

What was measured:
naïve rats = conditions: naïve animals, i.th.; cited from earlier work
BK receptors = assay: Radioligand competition binding assay with [3H]BK in rat brain membranes; conditions: pH 6.8, rat brain membranes, 1 nM [3H]BK
[1] = In vitro stability in human plasma; format: in vitro ADME
In short: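 Test compound stock (50 mg/mL in water) was diluted 5-fold into lithium-heparin human plasma and incubated at 37 °C. Samples were taken at 1, 2, 4, 6, 12 and 24 h, quenched with EtOH and centrifuged. Supernatant was run on C-18 RP-HPLC (10–90% acetonitrile, 40 min). t1/2 = 0.693/b, where b is the slope of ln(fraction parent remaining) versus time. Three independent experiments.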

[2] = In vitro stability in rat plasma; format: in vitro ADME
[3] = Rat plasma stability of 1 with or without protease inhibitors; format: in vitro ADME; conditions: t1/2, rat plasma, calculated after a 4 h incubation
In short: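 Test compound was added to rat plasma together with one protease inhibitor (60 nM bestatin, 100 µM chymostatin, 1 mM PMSF, 10 µM captopril or 1 mM EDTA), with all five combined, or with none. Incubation was at 37 °C after 5-fold dilution of the stock. Parent remaining was measured by RP-HPLC after EtOH quench. t1/2 was calculated after 4 h incubation as 0.693/slope of ln(fraction remaining) versus time.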

SNL rats = conditions: nerve-injured animals (L5/L6 SNL), i.th., dose-dependent; cited from earlier work

CC[C@H](C)[C@H](NC(=O)[C@H](CCCNC(=N)N)NC(=O)[C@H](CC(C)C)NC(=O)[C@@H](N)Cc1ccccc1)C(=O)N[C@@H](CCCNC(=N)N)C(=O)N1CCC[C@H]1C(=O)N[C@@H](CCCCN)C(=O)O [compound 1, H-Phe-Leu-Arg-Ile-Arg-Pro-Lys-OH]
Dyn A-induced hyperalgesia and motor impairments (naïve rats): block Dyn A-induced hyperalgesia and motor impairments
log[IC50], BK receptors, [3H]BK (BK receptors): −6.83 ± 0.09
IC50 (BK receptors; read-out: IC50, BK receptors, [3H]BK): 150 nM
time to degradation ([1]; human plasma incubation): ≤ 4 h
remaining at 24 h, 10 mg/mL ([1]; human, human plasma): 0%
half-life ([1]; human, plasma): 144 min
time to complete degradation ([2]; rat plasma incubation): ≤ 4 h
half-life ([2]; rat, plasma, t1/2 in rat plasma, 37 °C, 24 h study): < 60 min
remaining at 24 h, 10 mg/mL ([2]; rat, rat plasma): 0%
half-life ([3]; 60 nM bestatin): 48 min
half-life ([3]; 1 mM EDTA): 48 min
half-life ([3]; 1 mM PMSF): 48 min
thermal hyperalgesia and mechanical hypersensitivity (SNL rats): reverse thermal hyperalgesia and mechanical hypersensitivity
